Measured values as given in ChEMBL document CHEMBL1255437, “Involvement of the beta subunit of RNA polymerase in resistance to streptolydigin and streptovaricin in the producer organisms Streptomyces lydicus and Streptomyces spectabilis” (2010).
≈ marks a conversion by molar mass, not a printed value.

What was measured:
[1] = system: Streptomyces albus; experiment: Antimicrobial activity against transconjugant Streptomyces albus carrying pEM4T-Sbeta204 with RNA polymerase beta subunit L463I mutant after 5 to 7 days; type: functional
Summary of the method: (§1)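 MIC by agar dilution. Spore suspensions were replica plated with a plate replicator onto Bennet's agar containing a range of streptolydigin or streptovaricin concentrations, then incubated 5 to 7 days at 30°C. Recombinant S. albus strains carried pEM4T-derived plasmids introduced by conjugation from E. coli ET12567(pUB307); producer strains and host S. albus J1074 were tested the same way.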

[2] = system: Streptomyces albus; experiment: Antimicrobial activity against transconjugant Streptomyces albus carrying pEM4T-Sbeta205 with RNA polymerase beta subunit S470N mutant after 5 to 7 days; type: functional; summary of the method: as §1
[3] = system: Streptomyces albus; experiment: Antimicrobial activity against transconjugant Streptomyces albus carrying pEM4T-Sbeta105 with RNA polymerase beta subunit N474S/S475A mutant after 5 to 7 days; type: functional; summary of the method: as §1
[4] = system: Streptomyces albus; experiment: Antimicrobial activity against transconjugant Streptomyces albus carrying pEM4T-Sbeta100 with RNA polymerase beta subunit I467L mutant after 5 to 7 days; type: functional; summary of the method: as §1
[5] = system: Streptomyces albus; experiment: Antimicrobial activity against transconjugant Streptomyces albus carrying pEM4T-Sbeta after 5 to 7 days; type: functional; summary of the method: as §1
[6] = system: Streptomyces spectabilis; experiment: Antimicrobial activity against Streptomyces spectabilis NRRL 2494 after 5 to 7 days
[7] = system: Streptomyces albus; experiment: Antimicrobial activity against transconjugant Streptomyces albus carrying pEM4T-Sbeta101 with RNA polymerase beta subunit N474S mutant after 5 to 7 days; type: functional; summary of the method: as §1
[8] = system: Streptomyces albus; experiment: Antimicrobial activity against transconjugant Streptomyces albus carrying pEM4T-Sbeta' after 5 to 7 days; type: functional; summary of the method: as §1
[9] = system: Streptomyces albus; experiment: Antimicrobial activity against transconjugant Streptomyces albus carrying pEM4T-Abeta207 with RNA polymerase beta subunit S470N/A471S mutant after 5 to 7 days; type: functional; summary of the method: as §1
[10] = system: Streptomyces albus; experiment: Antimicrobial activity against transconjugant Streptomyces albus carrying pEM4T-CASbeta after 5 to 7 days; type: functional; summary of the method: as §1
[11] = system: Streptomyces albus; experiment: Antimicrobial activity against transconjugant Streptomyces albus carrying pEM4T-Sbeta104 with RNA polymerase beta subunit A639S mutant after 5 to 7 days; type: functional; summary of the method: as §1
[12] = system: Streptomyces albus; experiment: Antimicrobial activity against transconjugant Streptomyces albus carrying pEM4T-Sbeta102 with RNA polymerase beta subunit S475A mutant after 5 to 7 days; type: functional; summary of the method: as §1
[13] = system: Streptomyces albus; experiment: Antimicrobial activity against transconjugant Streptomyces albus carrying pEM4T-Sbeta103 with RNA polymerase beta subunit T638K mutant after 5 to 7 days; type: functional; summary of the method: as §1
[14] = system: Streptomyces albus; experiment: Antimicrobial activity against transconjugant Streptomyces albus carrying pEM4T-Sbeta206 with RNA polymerase beta subunit A471S mutant after 5 to 7 days; type: functional; summary of the method: as §1
[15] = system: Streptomyces albus; experiment: Antimicrobial activity against transconjugant Streptomyces albus carrying pEM4T-Lbeta105 with RNA polymerase beta subunit S624A mutant after 5 to 7 days; type: functional; summary of the method: as §1
[16] = system: Streptomyces albus; experiment: Antimicrobial activity against transconjugant Streptomyces albus carrying pEM4T-Lbeta' after 5 to 7 days; type: functional; summary of the method: as §1
[17] = system: Streptomyces albus; experiment: Antimicrobial activity against transconjugant Streptomyces albus carrying pEM4T-Lbeta102 with RNA polymerase beta subunit D486E mutant after 5 to 7 days; type: functional; summary of the method: as §1
[18] = system: Streptomyces albus; experiment: Antimicrobial activity against transconjugant Streptomyces albus carrying pEM4T-Lbeta after 5 to 7 days; type: functional; summary of the method: as §1
[19] = system: Streptomyces albus; experiment: Antimicrobial activity against transconjugant Streptomyces albus carrying pEM4T-Lbeta103 with RNA polymerase beta subunit L555V mutant after 5 to 7 days; type: functional; summary of the method: as §1
[20] = system: Streptomyces albus; experiment: Antimicrobial activity against transconjugant Streptomyces albus carrying pEM4T-Lbeta106 with RNA polymerase beta subunit A636S mutant after 5 to 7 days; type: functional; summary of the method: as §1
[21] = system: Streptomyces albus; experiment: Antimicrobial activity against transconjugant Streptomyces albus carrying pEM4T-Abeta202 with RNA polymerase beta subunit E485D mutant after 5 to 7 days; type: functional; summary of the method: as §1
[22] = system: Streptomyces albus; experiment: Antimicrobial activity against transconjugant Streptomyces albus carrying pEM4T-Abeta201 with RNA polymerase beta subunit F484L mutant after 5 to 7 days; type: functional; summary of the method: as §1
[23] = system: Streptomyces albus; experiment: Antimicrobial activity against transconjugant Streptomyces albus carrying pEM4T-Lbeta107 with RNA polymerase beta subunit L485F/D486E mutant after 5 to 7 days; type: functional; summary of the method: as §1
[24] = system: Streptomyces albus; experiment: Antimicrobial activity against transconjugant Streptomyces albus carrying pEM4T-Abeta203 with RNA polymerase beta subunit F484L/E485D mutant after 5 to 7 days; type: functional; summary of the method: as §1
[25] = system: Streptomyces albus; experiment: Antimicrobial activity against transconjugant Streptomyces albus carrying pEM4T-Lbeta108 with RNA polymerase beta subunit F593Y/M594L mutant after 5 to 7 days; type: functional; summary of the method: as §1
[26] = system: Streptomyces albus; experiment: Antimicrobial activity against transconjugant Streptomyces albus carrying pEM4T-Abeta after 5 to 7 days; type: functional; summary of the method: as §1
[27] = system: Streptomyces albus; experiment: Antimicrobial activity against transconjugant Streptomyces albus carrying pEM4T-Lbeta100 with RNA polymerase beta subunit T458N mutant after 5 to 7 days; type: functional; summary of the method: as §1
[28] = system: Streptomyces albus; experiment: Antimicrobial activity against transconjugant Streptomyces albus carrying pEM4T after 5 to 7 days; type: functional; summary of the method: as §1
[29] = system: Streptomyces lydicus; experiment: Antimicrobial activity against Streptomyces lydicus NRRL 2433 after 5 to 7 days; type: functional
Summary of the method: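 Spore suspensions replica-plated with a plate replicator onto Bennet's agar plates containing a range of streptolydigin and streptovaricin concentrations. Plates incubated 5 to 7 days at 30°C. MIC scored as growth inhibition on the solid medium. Strain NRRL2433 is the streptolydigin producer.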

[30] = system: Streptomyces albus; experiment: Antimicrobial activity against transconjugant Streptomyces albus carrying pEM4T-Lbeta104 with RNA polymerase beta subunit F593Y mutant after 5 to 7 days; type: functional; summary of the method: as §1
[31] = system: Streptomyces albus; experiment: Antimicrobial activity against transconjugant Streptomyces albus J1074 after 5 to 7 days; type: functional; summary of the method: as §1
[32] = system: Streptomyces albus; experiment: Antimicrobial activity against transconjugant Streptomyces albus carrying pEM4T-CALbeta after 5 to 7 days; type: functional; summary of the method: as §1
[33] = system: Streptomyces albus; experiment: Antimicrobial activity against transconjugant Streptomyces albus carrying pEM4T-Lbeta101 with RNA polymerase beta subunit L485F mutant after 5 to 7 days; type: functional; summary of the method: as §1

| Structure (SMILES) | MIC [1] [µg/mL] | MIC [2] [µg/mL] | MIC [3] [µg/mL] | MIC [4] [µg/mL] | MIC [5] [µg/mL] | MIC [6] [µg/mL] | MIC [7] [µg/mL] | MIC [8] [µg/mL] | MIC [9] [µg/mL] | MIC [10] [µg/mL] | MIC [11] [µg/mL] | MIC [12] [µg/mL] | MIC [13] [µg/mL] | MIC [14] [µg/mL] | other results |
| --- | --- | --- | --- | --- | --- | --- | --- | --- | --- | --- | --- | --- | --- | --- | --- |
| CO[C@H]1/C=C/O[C@@]2(C)Oc3c(C)c(O)c4c(O)c(c(/C=N/N5CCN(C)CC5)c(O)c4c3C2=O)NC(=O)/C(C)=C\C=C\[C@H](C)[C@H](O)[C@@H](C)[C@@H](O)[C@@H](C)[C@H](OC(C)=O)[C@@H]1C [RIFAMPIN] | 5 (≈ 6.08 µM) | 5 (≈ 6.08 µM) | 5 (≈ 6.08 µM) | 40 (≈ 48.6 µM) | 40 (≈ 48.6 µM) | > 40 | 5 (≈ 6.08 µM) | 5 (≈ 6.08 µM) | 40 (≈ 48.6 µM) | 40 (≈ 48.6 µM) | 40 (≈ 48.6 µM) | 40 (≈ 48.6 µM) | 20 (≈ 24.3 µM) | 5 (≈ 6.08 µM) |  |
| COC(=O)[C@@H]1[C@H](O)[C@H](C)[C@H](O)[C@H](C)/C=C\C=C(/C)C(=O)Nc2c(C)c(OC(C)=O)c3c(c2O)C(=O)C(C)=C2OCOC(=C23)/C(C)=C/[C@@](C)(O)[C@H](O)[C@@H](C)[C@H]1O [STREPTOVARICIN] | 70 (≈ 90.9 µM) | 80 (≈ 104 µM) | 70 (≈ 90.9 µM) | 200 (≈ 260 µM) | 200 (≈ 260 µM) | > 200 | 200 (≈ 260 µM) | 70 (≈ 90.9 µM) | 200 (≈ 260 µM) | 200 (≈ 260 µM) | 200 (≈ 260 µM) | 200 (≈ 260 µM) | 200 (≈ 260 µM) | 80 (≈ 104 µM) |  |
| CNC(=O)[C@@H](C)[C@H]1C(=O)/C(=C(O)/C=C/C(C)=C/[C@@H](C)[C@H]2O[C@@]3(C)O[C@H](C=C[C@@]34CO4)[C@@H]2C)C(=O)N1[C@@H]1CC[C@H](O)[C@H](C)O1 [STREPTOLYDIGIN] |  |  |  |  |  |  |  |  |  |  |  |  |  |  | MIC [15]: 20 µg/mL (≈ 33.3 µM); MIC [16]: 1 µg/mL (≈ 1.66 µM); MIC [17]: 10 µg/mL (≈ 16.6 µM); MIC [18]: 20 µg/mL (≈ 33.3 µM); MIC [19]: 1 µg/mL (≈ 1.66 µM); MIC [20]: 10 µg/mL (≈ 16.6 µM); MIC [21]: 1 µg/mL (≈ 1.66 µM); MIC [22]: 6 µg/mL (≈ 9.99 µM); MIC [23]: 1 µg/mL (≈ 1.66 µM); MIC [24]: 9 µg/mL (≈ 15 µM); MIC [25]: 1 µg/mL (≈ 1.66 µM); MIC [26]: 1 µg/mL (≈ 1.66 µM); MIC [27]: 20 µg/mL (≈ 33.3 µM); MIC [28]: 1 µg/mL (≈ 1.66 µM); MIC [29]: > 200 µg/mL; MIC [30]: 10 µg/mL (≈ 16.6 µM); MIC [31]: 1 µg/mL (≈ 1.66 µM); MIC [32]: 20 µg/mL (≈ 33.3 µM); MIC [33]: 1 µg/mL (≈ 1.66 µM) |
